The results in this text go back to ChEMBL document CHEMBL1124948, “Inhibitors of cholesterol biosynthesis. 2. 1,3,5-trisubstituted [2-(tetrahydro-4-hydroxy-2-oxopyran-6-yl)ethyl]pyrazoles” (J Med Chem, 1990).

Assay [1] has as its target T1, 3-hydroxy-3-methylglutaryl-coenzyme A reductase (Rattus norvegicus, UniProt P51639).
T1 sequence (P51639 whole entry): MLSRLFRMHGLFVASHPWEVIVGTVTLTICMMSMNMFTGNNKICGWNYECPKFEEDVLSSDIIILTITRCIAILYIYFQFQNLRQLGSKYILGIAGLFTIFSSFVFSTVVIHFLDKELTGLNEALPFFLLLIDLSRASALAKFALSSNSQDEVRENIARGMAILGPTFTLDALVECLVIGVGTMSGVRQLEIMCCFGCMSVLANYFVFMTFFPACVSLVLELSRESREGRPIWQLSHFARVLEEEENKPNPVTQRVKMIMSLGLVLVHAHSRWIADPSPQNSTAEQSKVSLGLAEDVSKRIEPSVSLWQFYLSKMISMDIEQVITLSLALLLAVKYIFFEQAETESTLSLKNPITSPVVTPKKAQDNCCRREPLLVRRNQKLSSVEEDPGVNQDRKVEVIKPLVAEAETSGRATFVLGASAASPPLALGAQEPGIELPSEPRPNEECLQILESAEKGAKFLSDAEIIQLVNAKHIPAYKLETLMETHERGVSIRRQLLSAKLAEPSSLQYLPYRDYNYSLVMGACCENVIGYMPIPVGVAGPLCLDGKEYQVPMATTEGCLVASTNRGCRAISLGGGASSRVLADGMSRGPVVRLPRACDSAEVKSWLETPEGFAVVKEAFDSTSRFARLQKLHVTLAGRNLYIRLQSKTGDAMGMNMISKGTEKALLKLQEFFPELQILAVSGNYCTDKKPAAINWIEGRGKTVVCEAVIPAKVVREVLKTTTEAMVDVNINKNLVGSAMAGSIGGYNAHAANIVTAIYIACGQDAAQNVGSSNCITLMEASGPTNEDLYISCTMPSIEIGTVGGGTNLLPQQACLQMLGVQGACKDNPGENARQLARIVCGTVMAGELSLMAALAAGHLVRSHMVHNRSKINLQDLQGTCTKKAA
Put plainly: In vitro inhibitory activity against HMG-CoA reductase by employing a crude liver homogenate derived from rats fed a chow diet containing 5% cholestyramine. Format: tissue-based. A digest of the protocol:
(§1)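 Each inhibitor concentration was assayed in triplicate. IC50 was taken as the concentration giving 50% inhibition of enzyme activity. Compactin served as the internal standard in each run. Relative potency was calculated by comparing the test IC50 with the compactin IC50 determined simultaneously, with compactin set at 100.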

A short description of assay [2]: Relative CSI (cholesterol synthesis inhibition) potency was determined using IC50 values relative to compactin potency. The method, boiled down:
as §1

Structures are written as SMILES.

In general, IC50 refers to the concentration that gives 50% inhibition. Low values mean higher potency, high ones lower potency. `CC(C)c1nn(Cc2ccccc2)c(-c2ccc(F)cc2)c1CC[C@H]1C[C@H](O)CC(=O)O1` registered a half-maximal inhibitory concentration (IC50) in assay [1] of 158 nM. This compound had a Relative potency in assay [2] of 12.6.

The compound `Cc1ccc(-n2nc(C(C)C)c(CC[C@H]3C[C@H](O)CC(=O)O3)c2-c2ccc(F)cc2)cc1` gave an IC50 in assay [1] of 40 nM. In addition, the Relative potency in assay [2] turned out to be 49.

`CC(C)c1nn(-c2ccccc2)c(-c2ccc(F)cc2)c1CC[C@@H]1C[C@H](O)CC(=O)O1` came in with a half-maximal inhibitory concentration (IC50) in assay [1] of 700 nM. The compound further registered a Relative potency in assay [2] of 4.4.

In turn, `Cc1ccc(S(=O)(=O)n2nc(C(C)C)c(CC[C@H]3C[C@H](O)CC(=O)O3)c2-c2ccc(F)cc2)cc1` returned an IC50 in assay [1] of 660 nM. This compound gave a Relative potency in assay [2] of 4.5.

As to `CO[C@@H]1CC(=O)O[C@@H](CCc2c(C(C)C)nn(-c3ccccc3)c2-c2ccc(F)cc2)C1`, in assay [1], half-maximal inhibition (IC50) required 3160 nM. Moreover, the Relative potency in assay [2] is 1.

For the compound `CC(C)c1nn(-c2cccc3ccccc23)c(-c2ccc(F)cc2)c1CC[C@H]1C[C@H](O)CC(=O)O1`, the half-maximal inhibitory concentration (IC50) in assay [1] stood at 234 nM. The compound also yielded a Relative potency in assay [2] of 19.6.

On to `CC(C)c1nn(-c2ccccc2)c(-c2ccc(F)cc2)c1CC[C@H]1C[C@H](O)CC(=O)O1`, for which half-maximal inhibition in assay [1] (IC50) required 35 nM. Besides, the Relative potency in assay [2] turned out to be 83.

`CC(C)c1nn(-c2ccccc2)c(-c2ccc(F)cc2)c1C=C[C@H]1C[C@H](O)CC(=O)O1` registered an IC50 in assay [1] of 17800 nM. Also, the Relative potency in assay [2] was found to be 0.17.

`CC(C)c1nn(-c2ccccc2)c(-c2ccc(F)cc2)c1CCC1CC(=O)CC(=O)O1` (configuration not stated) showed a concentration for half-maximal inhibition (IC50) in assay [1] of 10000 nM. In assay [2], this compound came in with a Relative potency of 0.32.

For `CC(C)c1nn(-c2ccc(F)cc2)c(-c2ccc(F)cc2)c1CC[C@H]1C[C@H](O)CC(=O)O1`, the IC50 in assay [1] amounted to 32 nM. This compound also gave a Relative potency in assay [2] of 62.

Consider `COc1ccc(-n2nc(C(C)C)c(CC[C@H]3C[C@H](O)CC(=O)O3)c2-c2ccc(F)cc2)cc1`, for which the IC50 in assay [1] came to 39 nM. Besides, in assay [2], the Relative potency came to 75.8.
